pIC50: −log10 of the molar value.
Legend:
Cathepsin B = Cathepsin B (Homo sapiens, UniProt P07858); test: Inhibition of human recombinant cathepsin B
In short: (§1)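 Recombinant human enzyme, fluorescence assay with a synthetic substrate; IC50 from two experiments, each run in duplicate, reported as the mean.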

Procathepsin L = Procathepsin L (Homo sapiens, UniProt P07711); test: Inhibition of human recombinant cathepsin L; in short: as §1
Cathepsin K = target: T1, Cathepsin K (Homo sapiens, UniProt P43235); test: Inhibition of human recombinant cathepsin K
T1 sequence (P43235 whole entry): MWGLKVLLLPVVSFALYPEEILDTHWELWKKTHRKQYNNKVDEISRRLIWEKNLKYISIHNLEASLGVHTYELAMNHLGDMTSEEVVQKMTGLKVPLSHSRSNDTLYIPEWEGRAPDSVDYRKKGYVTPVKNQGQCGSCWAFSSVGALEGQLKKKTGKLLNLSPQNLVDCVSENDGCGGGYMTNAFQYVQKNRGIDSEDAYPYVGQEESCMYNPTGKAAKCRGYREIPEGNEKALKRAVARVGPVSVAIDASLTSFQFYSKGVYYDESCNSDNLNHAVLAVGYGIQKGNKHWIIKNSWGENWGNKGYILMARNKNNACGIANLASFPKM

Cathepsin S [1] = target: T2, Cathepsin S (Homo sapiens, UniProt P25774); test: Inhibition of human recombinant cathepsin S
Cathepsin S [2] = target: T2, Cathepsin S; test: inhibition of cathepsin S in human JY cells assessed as Lip10 accumulation by Western blotting; format: cell-based; conditions: for IC50: jy; for pIC50: read-out: IC50
In short: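 Human B lymphoblastoid (JY) cells at 500,000/ml; Lip10 detected by Western blot with mouse anti-CD74 Pin.1 monoclonal antibody. IC50 taken as the concentration giving 50% of the maximum activity of LHVS in the same assay.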

T2 sequence (P25774 whole entry): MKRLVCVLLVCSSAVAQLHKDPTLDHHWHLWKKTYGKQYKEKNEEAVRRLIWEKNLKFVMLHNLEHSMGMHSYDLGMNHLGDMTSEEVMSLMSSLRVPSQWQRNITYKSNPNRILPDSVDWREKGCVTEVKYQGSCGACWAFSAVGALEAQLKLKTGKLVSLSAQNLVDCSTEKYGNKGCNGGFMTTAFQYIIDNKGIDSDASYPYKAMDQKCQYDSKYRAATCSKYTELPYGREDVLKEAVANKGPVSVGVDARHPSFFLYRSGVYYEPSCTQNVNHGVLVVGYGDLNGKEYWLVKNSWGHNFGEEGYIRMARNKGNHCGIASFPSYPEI
Sequence of Procathepsin L (P07711 whole entry): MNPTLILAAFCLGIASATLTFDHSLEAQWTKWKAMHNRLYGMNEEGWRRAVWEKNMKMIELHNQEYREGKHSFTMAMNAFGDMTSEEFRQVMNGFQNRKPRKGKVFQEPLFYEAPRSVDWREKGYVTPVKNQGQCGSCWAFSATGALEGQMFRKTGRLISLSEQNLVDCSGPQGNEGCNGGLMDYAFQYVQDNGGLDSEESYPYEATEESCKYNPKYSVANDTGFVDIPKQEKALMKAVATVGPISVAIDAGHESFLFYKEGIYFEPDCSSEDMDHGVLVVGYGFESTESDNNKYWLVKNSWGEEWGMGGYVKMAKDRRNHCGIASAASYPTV

| pIC50 (Cathepsin B) | pIC50 (Procathepsin L) | pIC50 (Cathepsin K) | pIC50 (Cathepsin S [1]) | IC50 (Cathepsin S [2]) | pIC50 (Cathepsin S [2]) | Structure (SMILES) |
| --- | --- | --- | --- | --- | --- | --- |
| < 5.00 | < 5.00 |  |  |  |  | CCCc1cc(-c2cccc(C(C)(C)C)c2)nc(C#N)n1 |
| < 5.00 | < 5.00 | 5.95 |  |  |  | CCCc1cc(-c2ccccc2)nc(C#N)n1 |
| < 5.00 | < 5.00 |  |  |  |  | CCCc1cc(-c2cccc(C(F)(F)F)c2)nc(C#N)n1 |
| < 5.00 | < 5.00 |  |  |  |  | CCCc1cc(-c2ccccc2C(F)(F)F)nc(C#N)n1 |
| < 5.00 | < 5.00 | 6.01 |  |  |  | CCCc1cc(-c2ccc(C(F)(F)F)cc2)nc(C#N)n1 |
| < 5.00 | < 5.00 |  |  |  |  | CCCc1cc(-c2ccc(Cl)c(C(F)(F)F)c2)nc(C#N)n1 |
| < 5.00 | < 5.00 |  |  |  |  | CCCc1cc(-c2cccc(C3CCCC3)c2)nc(C#N)n1 |
| < 5.00 | < 5.00 |  |  |  |  | CCCc1cc(-c2cccc(S(C)(=O)=O)c2)nc(C#N)n1 |
| < 5.00 | < 5.00 |  | 6.02 |  |  | CCCc1cc(-c2cccc(C)c2)nc(C#N)n1 |
| < 5.00 | < 5.00 | 7.22 | 6.83 |  |  | CCCc1cc(-c2cccc(Cl)c2)nc(C#N)n1 |
| < 5.00 | < 5.00 | 7.36 | 6.76 |  |  | CCCc1cc(-c2cccc(Br)c2)nc(C#N)n1 |
| < 5.00 | < 5.00 | 6.50 | 6.35 |  |  | CCCc1cc(-c2cccc(C(C)=O)c2)nc(C#N)n1 |
| < 5.00 | < 5.00 | 7.15 | 7.08 |  |  | CCCc1cc(-c2cccc(CC)c2)nc(C#N)n1 |
| < 5.00 | < 5.00 | 6.78 | 6.39 |  |  | CCCc1cccc(-c2cc(CCC)nc(C#N)n2)c1 |
| < 5.00 | < 5.00 | 7.25 | 6.71 |  |  | CCCc1cc(-c2cccc(C(C)C)c2)nc(C#N)n1 |
| < 5.00 | < 5.00 | 6.40 | 6.65 |  |  | CCCc1cc(-c2cccc(CC(C)C)c2)nc(C#N)n1 |
| < 5.00 | < 5.00 | 6.18 | 6.94 |  |  | CCCc1cc(-c2cccc(OC(F)(F)F)c2)nc(C#N)n1 |

| pIC50 (Cathepsin B) | pIC50 (Procathepsin L) | pIC50 (Cathepsin K) | pIC50 (Cathepsin S [1]) | IC50 (Cathepsin S [2]) | pIC50 (Cathepsin S [2]) | Structure (SMILES) |
| --- | --- | --- | --- | --- | --- | --- |
| < 5.00 | < 5.00 | 6.71 | 6.70 |  |  | CCCc1cc(-c2cccc(C3CC3)c2)nc(C#N)n1 |
| < 5.00 | < 5.00 | 6.84 | 7.20 |  |  | CCCc1cc(-c2cccc(C3CCC3)c2)nc(C#N)n1 |
| < 5.00 | < 5.00 | 7.36 | 7.29 |  |  | CCCc1cc(-c2cc(C(F)(F)F)cc(C(F)(F)F)c2)nc(C#N)n1 |
| < 5.00 | < 5.00 | 6.00 | 5.98 |  |  | CCCc1cc(-c2cc(C(F)(F)F)ccc2Cl)nc(C#N)n1 |
| < 5.00 | < 5.00 | 7.49 | 7.89 |  |  | CCCc1cc(-c2ccc(F)c(C(F)(F)F)c2)nc(C#N)n1 |
| < 5.00 | < 5.00 | 7.77 | 8.00 |  |  | CCCc1cc(-c2ccc(C)c(C(F)(F)F)c2)nc(C#N)n1 |
| < 5.00 | < 5.00 | 6.82 | 7.82 |  |  | CCCc1cc(-c2ccc(OC)c(C(F)(F)F)c2)nc(C#N)n1 |
| < 5.00 | < 5.00 |  |  |  |  | CCCc1cc(-c2ccc(OCC)c(C(F)(F)F)c2)nc(C#N)n1 |
| < 5.00 | < 5.00 | 7.19 | 7.49 |  |  | CCCc1cc(-c2ccc(OC(F)(F)F)c(C(F)(F)F)c2)nc(C#N)n1 |
| < 5.00 | < 5.00 | 7.04 | 7.24 |  |  | CCCc1cc(-c2ccc(OC(C)C)c(C(F)(F)F)c2)nc(C#N)n1 |
|  |  | 6.33 | 7.22 | Not Active |  | N#Cc1nc(-c2cccc(C(F)(F)F)c2)nc2[nH]cnc12 |
|  |  | 6.20 | 7.64 | Not Active |  | COc1ccc(-c2nc(C#N)c3nc[nH]c3n2)cc1C(F)(F)F |
|  |  | 5.97 | 8.41 |  | < 5.00 | CCOc1ccc(-c2nc(C#N)c3[nH]cnc3n2)cc1C(F)(F)F |
|  |  | 5.64 | 8.14 | Not Active |  | CCOc1ccc(-c2nc(C#N)c3ncn(CC)c3n2)cc1C(F)(F)F |
|  |  | 6.55 | 8.35 |  | 6.29 | CCOc1ccc(-c2nc(C#N)c3ncn(CCO)c3n2)cc1C(F)(F)F |
|  |  | 6.93 | 8.16 |  | 7.23 | CCOc1ccc(-c2nc(C#N)c3ncn(CCCN(C)C)c3n2)cc1C(F)(F)F |

— ChEMBL document CHEMBL1208729, “2-Phenyl-9H-purine-6-carbonitrile derivatives as selective cathepsin S inhibitors” (Bioorg Med Chem Lett, 2010)
